The values that follow come from ChEMBL document CHEMBL1138124, “Novel sulfonanilide analogues suppress aromatase expression and activity in breast cancer cells independent of COX-2 inhibition” (J Med Chem, 2006).

Active and inactive are the calls of the source. The rule behind the calls is not given here.

The target of data set [1] is T1, Aromatase (Homo sapiens, UniProt P11511).
T1 sequence (P11511 whole entry): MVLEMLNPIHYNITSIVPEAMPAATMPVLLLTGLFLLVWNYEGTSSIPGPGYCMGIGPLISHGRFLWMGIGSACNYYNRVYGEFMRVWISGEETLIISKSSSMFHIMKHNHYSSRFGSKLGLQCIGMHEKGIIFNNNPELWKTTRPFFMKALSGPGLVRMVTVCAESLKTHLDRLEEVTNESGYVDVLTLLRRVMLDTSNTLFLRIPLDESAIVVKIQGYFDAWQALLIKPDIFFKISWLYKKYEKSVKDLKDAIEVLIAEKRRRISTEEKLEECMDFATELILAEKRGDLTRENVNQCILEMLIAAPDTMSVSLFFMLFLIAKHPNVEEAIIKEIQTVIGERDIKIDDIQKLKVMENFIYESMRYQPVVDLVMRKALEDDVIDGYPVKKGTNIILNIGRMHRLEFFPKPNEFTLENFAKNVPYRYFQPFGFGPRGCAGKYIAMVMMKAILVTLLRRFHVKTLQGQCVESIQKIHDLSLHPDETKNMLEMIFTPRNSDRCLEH
Kind of data set: Inhibition of aromatase activity in human placental microsomes at 5 uM. The arrangement: species or system Placenta. The procedure, abridged:
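Human term placental microsomes (50 µg protein) incubated with 100 nM [1β-3H]androst-4-ene-3,17-dione for 15 min at 37 °C, compound at 5 µM. Quenched with chloroform; released 3H2O counted. Triplicates, with background taken from boiled microsomes. 50 µM aminoglutethimide served as positive control. Normalized to vehicle; three independent determinations.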

For data set [2], the system named is MDA-MB-231. Kind of data set: Reduction in PGE2 levels in MDA-MB-231 cell. The data set is classed as functional, cell-based. The following applies: Homo sapiens. The procedure, abridged: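 MDA-MB-231 cells in phenol red-free MEM with 10% FBS were plated at 15 × 10^4 per dish, adhered overnight, then serum-starved 24 h. They were then treated 24 h at 37 °C with 25 µM agent or DMSO. PGE2 in the medium was measured by ELISA and normalized to total protein from NaOH extracts; mean ± SEM, n = 6.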

For data set [3], the system named is SK-BR-3. In words: Reduction in CYP19 mRNA expression in SKBr3 cells after 24h exposure to 25uM relative to control. To be noted: Homo sapiens. The data set is classed as functional, cell-based. Put shortly: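 SK-BR-3 cells were exposed 24 h to 25 µM agent or vehicle and total RNA isolated. DNase-treated RNA (2 µg) was reverse transcribed with random hexamers. CYP19 transcripts were quantified by real-time PCR (50 cycles, 95 °C 15 s / 60 °C 1 min), with 18S rRNA as housekeeping reference, relative to vehicle control.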

`CS(=O)(=O)Nc1ccc([N+](=O)[O-])cc1OCC1CCCCC1`: the Inhibition entry in data set [1] is on record as “Not Active”.
`CCCOc1cc([N+](=O)[O-])ccc1NS(C)(=O)=O`: in data set [1], the Inhibition entry was “Not Active”.
Still for that read-out and setting: under `CCCCCCCCCOc1cc([N+](=O)[O-])ccc1N(C)S(C)(=O)=O` stands “Not Active”; under `CC(C)Oc1cc([N+](=O)[O-])ccc1NS(C)(=O)=O`, “Not Active”; under `CCCCCCOc1cc([N+](=O)[O-])ccc1NS(C)(=O)=O`, “Not Active”.
With `CN(c1ccc([N+](=O)[O-])cc1OCC1CCCCC1)S(C)(=O)=O`, the Inhibition entry in data set [1] is reported as “Not Active”. Further, in data set [2], the outcome was inactive.
For `CCCCCCOc1cc([N+](=O)[O-])ccc1N(C)S(C)(=O)=O`, in data set [1], the Inhibition result was “Not Active”.
As for `CCC(CC)Oc1cc([N+](=O)[O-])ccc1N(C)S(C)(=O)=O`, in data set [3], the result was Active. In addition, in data set [1], the Inhibition result is listed as “Not Active”. Moreover, in data set [2], the outcome was inactive.
`COc1cc([N+](=O)[O-])ccc1NS(C)(=O)=O`: in data set [1], the Inhibition entry was “Not Active”.
The same measure, in the same setting: then `COc1cc([N+](=O)[O-])ccc1N(C)S(C)(=O)=O`, with “Not Active”.
Same read-out and setting: under `CCCOc1cc([N+](=O)[O-])ccc1N(C)S(C)(=O)=O` stands “Not Active”.
Take `CS(=O)(=O)Nc1ccc([N+](=O)[O-])cc1OC1CCCC1`: in data set [1], the Inhibition entry is recorded as “Not Active”. For the same compound, the outcome in data set [2] was Active.
On to `CC(C)Oc1cc([N+](=O)[O-])ccc1N(C)S(C)(=O)=O`, for which the Inhibition result in data set [1] is “Not Active”.
For `CS(=O)(=O)Nc1ccc([N+](=O)[O-])cc1OC1CCCCC1` [NS-398], the result in data set [3] and in data set [2] was Active. Moreover, in data set [1], the Inhibition result is “Not Active”.
Turning to `CN(c1ccc([N+](=O)[O-])cc1OC1CCCC1)S(C)(=O)=O`, in data set [1], the Inhibition result is “Not Active”. The outcome in data set [2] was inactive.
`CCCCCCCCCOc1cc([N+](=O)[O-])ccc1NS(C)(=O)=O`: in data set [1], the Inhibition entry is reported as “Not Active”.
With `CN(c1ccc([N+](=O)[O-])cc1OC1CCCCC1)S(C)(=O)=O`, the result in data set [3] was Active. Besides, the Inhibition result in data set [1] is reported as “Not Active”. Further, the result in data set [2] was inactive.
For `CCC(CC)Oc1cc([N+](=O)[O-])ccc1NS(C)(=O)=O`, the outcome in data set [3] and in data set [2] was Active. Moreover, in data set [1], the Inhibition entry is “Not Active”.
